The values that follow come from ChEMBL document CHEMBL1122019, “Synthesis and enzymic activity of 6-carbethoxy- and 6-ethoxy-3,7-disubstituted-pyrazolo[1,5-a]pyrimidines and related derivatives as adenosine cyclic 3' ,5'-phosphate phosphodiesterase inhibitors” (1982).

As usually defined, the inhibition is the change of the read-out against control, counted positive when it falls. A higher inhibition goes with a strong effect.

Each structure is given as a SMILES string.

Experiment [1] is filed under the species Oryctolagus cuniculus. The experiment is described as follows: Ratio of I50 of compound and I50 of theophylline for inhibition of cAMP phosphodiesterase isolated from rabbit lung. In outline:
(§1)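 Partially purified cAMP PDEs from beef heart, rabbit lung and rabbit kidney. Assay mixture in 0.5 mL: 25 μmol Tris-HCl pH 7.5, 5 μmol MgCl2, 10–75 μg enzyme protein, 350 pmol [3H]cAMP, and at least seven inhibitor concentrations (0.5 μM–5 mM). 5'-AMP formed measured at at least three time points (3–12 min) to confirm linear rates. I50 read graphically from % inhibition vs log concentration; α = I50 compound / I50 theophylline, with theophylline run in each experiment.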

The species named for experiment [2] is Oryctolagus cuniculus. As to the kind of experiment: Ratio of I50 of compound and I50 of theophylline for inhibition of cAMP phosphodiesterase isolated from rabbit kidney.
The species named for experiment [3] is Sus scrofa. The experiment is described as follows: Inhibition of ADP-induced platelet aggregation at 100 ug/mL. Type of experiment: functional. In outline:
(§2)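 Platelet-rich plasma from pig blood anticoagulated with sodium citrate (final 0.3 g/100 mL in blood), spun 500g for 20 min at 20 °C; about 2.0–8.0×10^8 platelets/mL, counted in duplicate. ADP-induced aggregation followed turbidimetrically at 600 nm with stirring (Born method). Criterion: 50% inhibition at ≤100 mcg/mL test compound, compared with adenosine as standard.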

The species entered for experiment [4] is Oryctolagus cuniculus. The experiment is described as follows: Relative inhibition of rabbit lung cAMP Phosphodiesterase compared to theophylline. In outline: as §1
In experiment [5] the test system is cAMP phosphodiesterase (Bos taurus). The experiment is described as follows: Relative inhibition of beef heart cAMP phosphodiesterase compared to theophylline. The conditions noted are these: target entry is the homologue from another species.
The species named for experiment [6] is Sus scrofa. The experiment is described as follows: Inhibition of ADP-induced platelet aggregation at 50 ug/mL. Type of experiment: functional. Put shortly:
as §2

The species named for experiment [7] is Bos taurus. The experiment is described as follows: Relative inhibition of bovine heart cAMP phosphodiesterase compared to theophylline. In outline: as §1
Experiment [8] can be described thus: Inhibition of ADP-induced platelet aggregation at 100 ug/mL.
The species named for experiment [9] is Oryctolagus cuniculus. The experiment is described as follows: Relative inhibition of rabbit lung cAMP Phosphodiesterase compared to theophylline (Insoluble).
The species named for experiment [10] is Sus scrofa. The experiment is described as follows: Inhibition of ADP-induced platelet aggregation at 25 ug/mL. Type of experiment: functional. Put shortly: as §2

Turning to `CCOC(=O)c1cnc2ccnn2c1Cl`, the Ratio in experiment [1] and in experiment [2] was 0.6 throughout.

With `CCNc1c(C(=O)OCC)cnc2c(Br)cnn12`, in experiment [3], the inhibition at 100 µg/mL was found to be 77%. Moreover, the Ratio in experiment [1] is 4; in [2], 8.

As for `Cc1cc(N2CCCCC2)n2nccc2n1`, the Ratio in experiment [4] stood at 2.4; in experiment [5], 1.5.

Consider `CCCOc1c(C(=O)OCC)cnc2ccnn12`, for which the Ratio in experiment [1] and in [2] was 0.6 throughout.

As for `CCCOc1c(C(=O)OCC)cnc2c(Br)cnn12`, the Ratio in experiment [1] came to 2.7; in [2], 1.8.

On to `CCCNc1c(C(=O)OCC)cnc2ccnn12`, for which the Ratio in experiment [1] was 5.9; in [2], 13.

For the compound `CCOC(=O)c1cnc2c(Br)cnn2c1NCCO`, in experiment [3], the inhibition at 100 µg/mL was 72%. For the same compound, the figures for the Ratio in [1] and in [2] were 1.3 and 3.1, respectively.

In the case of `CCOC(=O)c1cnc2c(CC)cnn2c1NN(C)C`, the Ratio worked out at 3.7 in [1] and 1.4 in experiment [2].

Regarding `CCOc1cc(C)nc2ccnn12`, the Ratio in [1] was 1.4.

As for `CCCOc1c(OCC)cnc2c(CC)cnn12`, the Ratio in experiment [1] was found to be 1.6; in experiment [2] it was 1.3.

In the case of `CCSc1cc(C)nc2c(CC)cnn12`, the Ratio in [1] came to 8.9.

Turning to `CCOC(=O)c1cnc2c(CC)cnn2c1SCC`, the Ratio turned out to be 13 in experiment [1] and 5.5 in experiment [2].

Take `CCOC(=O)c1cnc2ccnn2c1SCC`: the Ratio in experiment [1] came out at 4.3; in [2] it was 0.8.

As for `CCOc1cnc2c(CC)cnn2c1NCC(=O)O`, the results for the Ratio in experiment [1] and in [2] were 0.7 and 0.4, respectively.

On to `COC(CNc1cc(C)nc2c(Br)cnn12)OC`, for which the Ratio in experiment [1] worked out at 6.8.

Turning to `CCCNc1cc(C)nc2c(CC)cnn12`, the Ratio in [1] stood at 9.4.

`CCOC(=O)c1cnc2ccnn2c1NCC(=O)O` registered an inhibition at 100 µg/mL in experiment [3] of 76%. Further, the inhibition at 50 µg/mL in experiment [6] was 67%. Also, the figures for the Ratio in [1] and in experiment [2] were 1.7 and 1.2, respectively.

Consider `CCCNc1c(OCC)cnc2c(CC)cnn12`, for which the Ratio came out at 3.7 in [1] and 3.4 in experiment [2].

`CCOC(=O)c1cnc2ccnn2c1NCCO` had an inhibition at 100 µg/mL in [3] of 92%. The inhibition at 50 µg/mL in experiment [6] was 47%. Further, the Ratio stood at 1.5 in [1] and 0.3 in experiment [2].

As to `CCCNc1c(C(=O)OCC)cnc2c(CC)cnn12`, the Ratio turned out to be 3.6 in experiment [1] and 3.2 in experiment [2].

In [3], `CCOC(=O)c1cnc2c(C(=O)OCC)cnn2c1O` came in with an inhibition at 100 µg/mL of 68%. For the same compound, the inhibition at 50 µg/mL in experiment [6] was determined as 23%. The values for the Ratio in experiment [1] and in [2] were 0.6 and 0.4, respectively.

For `CCOC(=O)c1cnc2ccnn2c1N(CC)CC`, the figures for the Ratio in experiment [7], in [1] and in [2] were 2.3, 1.8 and 2, respectively.

On to `CCOC(=O)c1cnc2ccnn2c1N`, for which, in experiment [3], testing at 100 µg/mL gave an inhibition of 94%. In experiment [6], this compound showed an inhibition at 50 µg/mL of 50%. Also, the values for the Ratio in [1] and in experiment [2] were 0.9 and 1, respectively.

Regarding `CCCOc1c(C(=O)OCC)cnc2c(CC)cnn12`, the Ratio in experiment [1] and in [2] was 2.4 in each case.

Take `CCOC(=O)c1cnc2c(Br)cnn2c1N(CC)CC`: the Ratio in experiment [7] turned out to be 3.5; in experiment [1] it was 6; in [2], 6.

`Nc1ncnc2c1ncn2[C@@H]1O[C@H](CO)[C@@H](O)[C@H]1O` [ADENOSINE] gave an inhibition at 100 µg/mL in experiment [8] of 64%.

In experiment [3], `CCNc1c(C(=O)OCC)cnc2ccnn12` came in with an inhibition at 100 µg/mL of 86%. Moreover, the inhibition at 50 µg/mL in [6] was 42%. Besides, the Ratio is 4.3 in [1] and 5.2 in experiment [2].

For the compound `CCCOc1cc(C)nc2c(CC)cnn12`, the Ratio in experiment [1] turned out to be 5.4.

In the case of `CCOC(=O)c1cnc2c(C(=O)OCC)cnn2c1N`, at 100 µg/mL the inhibition in experiment [3] was 96%. The compound also came in with an inhibition at 50 µg/mL in [6] of 47%. The Ratio in experiment [7] is 0.7; in [1] it was 1.5; in experiment [2] it was 2.

For the compound `CCOc1cnc2c(CC)cnn2c1NCCC(=O)O`, the Ratio in [1] is 1; in [2] it was 0.6.

Take `CCOC(=O)c1cnc2ccnn2c1S`: the Ratio in [7] amounted to 1.2; in experiment [1], 2; in [2], 1.

On to `CCOC(=O)c1cnc2c([N+](=O)[O-])cnn2c1N`, for which the Ratio result in experiment [9] is “Insoluble”.

`CCOC(=O)c1cnc2c(Br)cnn2c1N`: in experiment [3], the inhibition at 100 µg/mL was 68%. The inhibition at 25 µg/mL in experiment [10] came out at 67%. Further, the Ratio result in experiment [9] was “Insoluble”.

Turning to `Cc1cc(NCCO)n2nccc2n1`, the Ratio in experiment [1] is 0.5.

On to `CCCNc1c(C(=O)OCC)cnc2c(Br)cnn12`, for which the inhibition at 100 µg/mL in experiment [3] is 50%. Further, the Ratio in experiment [1] turned out to be 6; in experiment [2], 7.2.

Regarding `CCCCNc1cc(C)nc2c(Br)cnn12`, the Ratio in [1] stood at 1.5.

Regarding `CCOC(=O)c1cnc2c(Br)cnn2c1NCC(=O)O`, the values for the Ratio in [7], in experiment [1] and in experiment [2] were 2.6, 2.4 and 1.5, respectively.

Regarding `Cc1cc(NN)n2nccc2n1`, the Ratio in [1] was 1.5.

Turning to `CCOC(=O)c1cnc2ccnn2c1NN(C)C`, the Ratio in experiment [1] was found to be 2; in [2] it was 1.1.

In [3], `CCOC(=O)c1cnc2c(Br)cnn2c1O` yielded an inhibition at 100 µg/mL of 88%. Besides, in [6], the inhibition at 50 µg/mL is 34%. Moreover, the Ratio in experiment [1] came to 0.5; in [2] it was 1.
